Reference: ChEMBL document CHEMBL1133729, “Design, synthesis, and structure-activity relationships of phthalimide-phenylpiperazines: a novel series of potent and selective alpha(1)(a)-adrenergic receptor antagonists” (J Med Chem, 2000)
pKi: −log10 of the molar value.

Target: T1, D(4) dopamine receptor (Homo sapiens) (UniProt P21917)
T1 sequence (whole entry): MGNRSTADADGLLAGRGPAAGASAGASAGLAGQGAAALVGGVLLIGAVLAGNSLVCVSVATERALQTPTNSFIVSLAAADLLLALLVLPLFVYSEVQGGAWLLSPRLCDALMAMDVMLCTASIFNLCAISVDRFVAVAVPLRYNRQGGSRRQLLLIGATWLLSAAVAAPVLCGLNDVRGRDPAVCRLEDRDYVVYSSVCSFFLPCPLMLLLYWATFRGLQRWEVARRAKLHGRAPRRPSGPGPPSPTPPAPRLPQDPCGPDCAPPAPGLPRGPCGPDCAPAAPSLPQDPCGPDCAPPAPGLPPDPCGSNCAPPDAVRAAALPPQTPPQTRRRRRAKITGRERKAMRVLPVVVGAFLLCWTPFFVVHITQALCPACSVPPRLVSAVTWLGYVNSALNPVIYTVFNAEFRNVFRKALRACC
Assay: Compound at 1 uM was tested for the inhibition of radioligand [3H]spiperone binding to recombinant human Dopamine receptor D4.7
Summary of the method: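 Recombinant human D4.7 in CHO cell membranes; [3H]spiperone for 120 min at 25 °C, pH 7.4 Tris-HCl/NaCl/EDTA; haloperidol (10 μM) for nonspecific binding. Compound at 1 μM, percent inhibition determined in duplicate; filtration, scintillation counting.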

Row | Compound | inhibition [%]
1 | CC(C)Oc1ccccc1N1CCN(C[C@@H](O)CNC(=O)c2ccc3c(c2)C(=O)N(c2cccc(F)c2)C3=O)CC1 | 43
2 | CCOc1ccccc1OCCN[C@H](C)Cc1ccc(OC)c(S(N)(=O)=O)c1 [TAMSULOSIN] | 21
3 | COc1ccc(N2C(=O)c3ccc(C(=O)NCCCN4CCN(c5ccccc5OC(C)C)CC4)cc3C2=O)cc1 | 32
4 | Cc1ccc(N2C(=O)c3ccc(C(=O)NCCCN4CCN(c5ccccc5OC(C)C)CC4)cc3C2=O)cc1 | 20
5 | CC(C)Oc1ccccc1N1CCN(C[C@@H](O)CNC(=O)c2ccc3c(c2)C(=O)N(c2ccc(N(C)C)cc2)C3=O)CC1 | 50
6 | CC(C)Oc1ccccc1N1CCN(CCCNC(=O)c2ccc3c(c2)C(=O)N(c2cccc(F)c2)C3=O)CC1 | 69

Target: 5-hydroxytryptamine receptor 7 (Homo sapiens, UniProt P34969)
Assay: Compound at 1 uM was tested for the inhibition of radioligand [3H]LSD binding to recombinant human 5-hydroxytryptamine 7 receptor
Summary of the method: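 Human 5-HT7 expressed in CHO cells; [3H]LSD, 120 min at 37 °C, pH 7.4 Tris-HCl/NaCl/EDTA; 5 μM 5-HT for nonspecific binding. Compound at 1 μM, duplicate determinations of percent inhibition; filtration, scintillation counting.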

Chain of 5-hydroxytryptamine receptor 7 (P34969 whole entry): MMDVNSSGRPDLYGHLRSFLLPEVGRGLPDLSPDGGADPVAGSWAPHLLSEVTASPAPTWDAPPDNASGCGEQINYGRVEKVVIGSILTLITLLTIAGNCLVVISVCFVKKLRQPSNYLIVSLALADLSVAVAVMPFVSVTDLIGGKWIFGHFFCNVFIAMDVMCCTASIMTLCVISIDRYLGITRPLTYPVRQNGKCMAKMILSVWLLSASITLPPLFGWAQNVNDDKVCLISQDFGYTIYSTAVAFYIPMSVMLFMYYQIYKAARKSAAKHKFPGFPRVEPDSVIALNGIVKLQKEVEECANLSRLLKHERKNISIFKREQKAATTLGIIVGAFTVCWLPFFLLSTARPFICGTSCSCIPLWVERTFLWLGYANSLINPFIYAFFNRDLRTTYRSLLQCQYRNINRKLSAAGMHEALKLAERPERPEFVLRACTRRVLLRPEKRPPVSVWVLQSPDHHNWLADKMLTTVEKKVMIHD

Row | Compound | inhibition [%]
7 | CC(C)Oc1ccccc1N1CCN(C[C@@H](O)CNC(=O)c2ccc3c(c2)C(=O)N(c2cccc(F)c2)C3=O)CC1 | 95
8 | CCOc1ccccc1OCCN[C@H](C)Cc1ccc(OC)c(S(N)(=O)=O)c1 [TAMSULOSIN] | 74
9 | Cc1ccc(N2C(=O)c3ccc(C(=O)NC[C@H](O)CN4CCN(c5ccccc5OC(C)C)CC4)cc3C2=O)cc1 | 90
10 | COc1ccc(N2C(=O)c3ccc(C(=O)NCCCN4CCN(c5ccccc5OC(C)C)CC4)cc3C2=O)cc1 | 92
11 | Cc1ccc(N2C(=O)c3ccc(C(=O)NCCCN4CCN(c5ccccc5OC(C)C)CC4)cc3C2=O)cc1 | 95
12 | CC(C)Oc1ccccc1N1CCN(C[C@@H](O)CNC(=O)c2ccc3c(c2)C(=O)N(c2ccc(N(C)C)cc2)C3=O)CC1 | 95
13 | CC(C)Oc1ccccc1N1CCN(CCCNC(=O)c2ccc3c(c2)C(=O)N(c2cccc(F)c2)C3=O)CC1 | 92

Target: T2, Alpha-1A adrenergic receptor (Homo sapiens, UniProt P35348)
T2 sequence (P35348 whole entry): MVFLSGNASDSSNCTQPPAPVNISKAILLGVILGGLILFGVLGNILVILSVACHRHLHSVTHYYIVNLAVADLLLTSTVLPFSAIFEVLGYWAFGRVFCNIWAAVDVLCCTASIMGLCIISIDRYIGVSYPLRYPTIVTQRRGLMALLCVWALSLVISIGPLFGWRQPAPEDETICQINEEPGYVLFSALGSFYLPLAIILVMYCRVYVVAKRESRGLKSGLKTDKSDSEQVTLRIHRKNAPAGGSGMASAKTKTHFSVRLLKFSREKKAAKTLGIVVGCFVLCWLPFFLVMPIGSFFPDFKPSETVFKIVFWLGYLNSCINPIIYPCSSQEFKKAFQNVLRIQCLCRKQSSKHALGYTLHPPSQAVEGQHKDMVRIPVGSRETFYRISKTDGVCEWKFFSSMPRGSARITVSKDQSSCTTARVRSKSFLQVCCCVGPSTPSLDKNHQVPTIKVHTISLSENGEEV
Assay: Binding affinity towards cloned human alpha-1A adrenergic receptor was determined using [125]-HEAT as radioligand

Row | Compound | pKi
14 | CC(C)Oc1ccccc1N1CCN(C[C@@H](O)CNC(=O)c2ccc3c(c2)C(=O)N(c2cccc(F)c2)C3=O)CC1 | 8.99
15 | Cc1ccc(N2C(=O)c3ccc(C(=O)NC[C@H](O)CN4CCN(c5ccccc5OC(C)C)CC4)cc3C2=O)cc1 | 9.54
16 | COc1ccc(N2C(=O)c3ccc(C(=O)NCCCN4CCN(c5ccccc5OC(C)C)CC4)cc3C2=O)cc1 | 9.96
17 | Cc1ccc(N2C(=O)c3ccc(C(=O)NCCCN4CCN(c5ccccc5OC(C)C)CC4)cc3C2=O)cc1 | 9.80
18 | CC(C)Oc1ccccc1N1CCN(C[C@@H](O)CNC(=O)c2ccc3c(c2)C(=O)N(c2ccc(N(C)C)cc2)C3=O)CC1 | 9.48
19 | CC(C)Oc1ccccc1N1CCN(CCCNC(=O)c2ccc3c(c2)C(=O)N(c2cccc(F)c2)C3=O)CC1 | 9.39

Target: Histamine H1 receptor (Cavia porcellus) (UniProt P31389)
Assay: Compound at 1 uM was tested for the inhibition of radioligand [3H]pyrilamine binding to central histamine H1 receptor in guinea pig brain
Summary of the method: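 Central H1 from guinea pig brain membranes; [3H]pyrilamine 25 °C for 60 min, pH 7.4 Tris-HCl/NaCl/EDTA buffer; 1 μM pyrilamine for nonspecific binding. Percent inhibition by compound at 1 μM, duplicate; filtered, scintillation counted.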

Chain of Histamine H1 receptor (Cavia porcellus) (P31389 whole entry): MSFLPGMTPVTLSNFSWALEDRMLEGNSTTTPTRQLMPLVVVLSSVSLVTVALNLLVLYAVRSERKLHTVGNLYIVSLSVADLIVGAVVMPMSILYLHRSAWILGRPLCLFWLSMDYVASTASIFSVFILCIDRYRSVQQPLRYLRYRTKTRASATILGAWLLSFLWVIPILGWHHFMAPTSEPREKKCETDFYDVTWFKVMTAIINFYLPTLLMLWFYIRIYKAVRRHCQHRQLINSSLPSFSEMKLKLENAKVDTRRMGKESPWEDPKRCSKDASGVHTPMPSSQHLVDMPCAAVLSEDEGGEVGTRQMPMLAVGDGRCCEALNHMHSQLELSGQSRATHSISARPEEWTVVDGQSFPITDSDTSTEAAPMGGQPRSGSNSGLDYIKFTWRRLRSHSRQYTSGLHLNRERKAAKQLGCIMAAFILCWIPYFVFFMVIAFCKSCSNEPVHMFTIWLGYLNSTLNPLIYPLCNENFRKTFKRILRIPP

Row | Compound | inhibition [%]
20 | CC(C)Oc1ccccc1N1CCN(C[C@@H](O)CNC(=O)c2ccc3c(c2)C(=O)N(c2cccc(F)c2)C3=O)CC1 | 95
21 | CCOc1ccccc1OCCN[C@H](C)Cc1ccc(OC)c(S(N)(=O)=O)c1 [TAMSULOSIN] | 18
22 | Cc1ccc(N2C(=O)c3ccc(C(=O)NC[C@H](O)CN4CCN(c5ccccc5OC(C)C)CC4)cc3C2=O)cc1 | 93
23 | COc1ccc(N2C(=O)c3ccc(C(=O)NCCCN4CCN(c5ccccc5OC(C)C)CC4)cc3C2=O)cc1 | 97
24 | Cc1ccc(N2C(=O)c3ccc(C(=O)NCCCN4CCN(c5ccccc5OC(C)C)CC4)cc3C2=O)cc1 | 97
25 | CC(C)Oc1ccccc1N1CCN(C[C@@H](O)CNC(=O)c2ccc3c(c2)C(=O)N(c2ccc(N(C)C)cc2)C3=O)CC1 | 88
26 | CC(C)Oc1ccccc1N1CCN(CCCNC(=O)c2ccc3c(c2)C(=O)N(c2cccc(F)c2)C3=O)CC1 | 87

Target: D(2) dopamine receptor (Homo sapiens, UniProt P14416)
Assay: Compound at 1 uM was tested for the inhibition of radioligand [3H]spiperone binding to recombinant human Dopamine receptor D2L
Summary of the method: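 D2L (human, CHO-expressed) membranes; [3H]spiperone, 25 °C, 120 min; pH 7.4 Tris-HCl/NaCl/EDTA; nonspecific with 10 μM haloperidol. Compound at 1 μM, percent inhibition in duplicate; filtration, scintillation counting.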

Chain of D(2) dopamine receptor (P14416 whole entry): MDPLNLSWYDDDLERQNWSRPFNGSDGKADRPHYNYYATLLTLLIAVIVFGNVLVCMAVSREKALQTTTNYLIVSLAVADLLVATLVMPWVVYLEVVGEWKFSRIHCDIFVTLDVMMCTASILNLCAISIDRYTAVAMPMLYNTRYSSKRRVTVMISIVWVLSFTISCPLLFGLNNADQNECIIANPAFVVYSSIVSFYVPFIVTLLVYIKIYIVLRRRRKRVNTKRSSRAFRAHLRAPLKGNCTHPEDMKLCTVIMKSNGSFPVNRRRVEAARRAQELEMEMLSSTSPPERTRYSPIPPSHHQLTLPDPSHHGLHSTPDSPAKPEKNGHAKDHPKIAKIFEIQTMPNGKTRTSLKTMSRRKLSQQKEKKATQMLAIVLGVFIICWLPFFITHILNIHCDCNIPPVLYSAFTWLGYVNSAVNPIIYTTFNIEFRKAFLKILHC

Row | Compound | inhibition [%]
27 | CC(C)Oc1ccccc1N1CCN(C[C@@H](O)CNC(=O)c2ccc3c(c2)C(=O)N(c2cccc(F)c2)C3=O)CC1 | 55
28 | CCOc1ccccc1OCCN[C@H](C)Cc1ccc(OC)c(S(N)(=O)=O)c1 [TAMSULOSIN] | 53
29 | Cc1ccc(N2C(=O)c3ccc(C(=O)NC[C@H](O)CN4CCN(c5ccccc5OC(C)C)CC4)cc3C2=O)cc1 | 68
30 | COc1ccc(N2C(=O)c3ccc(C(=O)NCCCN4CCN(c5ccccc5OC(C)C)CC4)cc3C2=O)cc1 | 83
31 | Cc1ccc(N2C(=O)c3ccc(C(=O)NCCCN4CCN(c5ccccc5OC(C)C)CC4)cc3C2=O)cc1 | 83
32 | CC(C)Oc1ccccc1N1CCN(C[C@@H](O)CNC(=O)c2ccc3c(c2)C(=O)N(c2ccc(N(C)C)cc2)C3=O)CC1 | 71
33 | CC(C)Oc1ccccc1N1CCN(CCCNC(=O)c2ccc3c(c2)C(=O)N(c2cccc(F)c2)C3=O)CC1 | 89

Target: T3, Alpha-2A adrenergic receptor (Homo sapiens) (UniProt P08913)
T3 sequence (whole entry): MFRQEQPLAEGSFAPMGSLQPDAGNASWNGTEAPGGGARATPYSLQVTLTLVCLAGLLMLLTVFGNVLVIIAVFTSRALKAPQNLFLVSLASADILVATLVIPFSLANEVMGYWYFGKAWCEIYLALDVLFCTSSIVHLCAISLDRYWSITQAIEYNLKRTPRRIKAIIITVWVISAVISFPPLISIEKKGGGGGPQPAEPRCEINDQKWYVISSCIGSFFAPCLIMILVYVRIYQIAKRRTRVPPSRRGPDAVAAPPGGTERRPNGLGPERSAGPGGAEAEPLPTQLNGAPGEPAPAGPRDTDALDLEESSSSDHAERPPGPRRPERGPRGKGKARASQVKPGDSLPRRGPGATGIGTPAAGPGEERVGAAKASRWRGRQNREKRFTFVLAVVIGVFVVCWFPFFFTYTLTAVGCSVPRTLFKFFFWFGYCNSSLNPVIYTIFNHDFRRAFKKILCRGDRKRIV
Assay: Compound at 1 uM was tested for the inhibition of radioligand [3H]MK-912 binding to recombinant human alpha-2A adrenergic receptor
Summary of the method: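 Recombinant human α2a or α2c receptors in CHO cell membranes; [3H]MK912, 60 min at 25 °C in 50 mM Tris-HCl, 150 mM NaCl, 5 mM EDTA, pH 7.4; WB4101 (10 μM) for nonspecific binding. Percent inhibition at 1 μM in duplicate; filtration, scintillation counting.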

Row | Compound | inhibition [%]
34 | CC(C)Oc1ccccc1N1CCN(C[C@@H](O)CNC(=O)c2ccc3c(c2)C(=O)N(c2cccc(F)c2)C3=O)CC1 | 29
35 | CCOc1ccccc1OCCN[C@H](C)Cc1ccc(OC)c(S(N)(=O)=O)c1 [TAMSULOSIN] | 82
36 | Cc1ccc(N2C(=O)c3ccc(C(=O)NC[C@H](O)CN4CCN(c5ccccc5OC(C)C)CC4)cc3C2=O)cc1 | 19
37 | COc1ccc(N2C(=O)c3ccc(C(=O)NCCCN4CCN(c5ccccc5OC(C)C)CC4)cc3C2=O)cc1 | 80
38 | Cc1ccc(N2C(=O)c3ccc(C(=O)NCCCN4CCN(c5ccccc5OC(C)C)CC4)cc3C2=O)cc1 | 87
39 | CC(C)Oc1ccccc1N1CCN(C[C@@H](O)CNC(=O)c2ccc3c(c2)C(=O)N(c2ccc(N(C)C)cc2)C3=O)CC1 | 18
40 | CC(C)Oc1ccccc1N1CCN(CCCNC(=O)c2ccc3c(c2)C(=O)N(c2cccc(F)c2)C3=O)CC1 | 78

Target: T4, Alpha-2B adrenergic receptor (Rattus norvegicus) (UniProt P19328)
T4 sequence (whole entry): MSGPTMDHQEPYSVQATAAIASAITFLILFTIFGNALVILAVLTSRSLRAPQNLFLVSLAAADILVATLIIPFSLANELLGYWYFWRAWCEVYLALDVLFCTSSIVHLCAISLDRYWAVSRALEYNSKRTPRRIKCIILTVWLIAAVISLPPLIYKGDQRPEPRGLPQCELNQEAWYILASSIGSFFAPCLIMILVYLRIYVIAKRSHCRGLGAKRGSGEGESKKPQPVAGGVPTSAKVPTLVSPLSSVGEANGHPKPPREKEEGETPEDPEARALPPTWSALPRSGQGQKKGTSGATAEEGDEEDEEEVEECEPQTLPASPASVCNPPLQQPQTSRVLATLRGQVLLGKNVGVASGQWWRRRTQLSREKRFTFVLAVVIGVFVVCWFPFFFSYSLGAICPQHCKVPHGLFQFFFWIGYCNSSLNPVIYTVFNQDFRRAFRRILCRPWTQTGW
Assay: Compound at 1 uM was tested for the inhibition of radioligand [3H]yohimbine binding to rat alpha-2B adrenergic receptor
Summary of the method: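 Rat kidney cortical membranes; [3H]yohimbine, 25 °C for 30 min, pH 7.4 Tris-HCl/NaCl/EDTA; 10 μM phentolamine for nonspecific binding. Percent inhibition at 1 μM compound, in duplicate; filtration, scintillation counting.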

Row | Compound | inhibition [%]
41 | CC(C)Oc1ccccc1N1CCN(C[C@@H](O)CNC(=O)c2ccc3c(c2)C(=O)N(c2cccc(F)c2)C3=O)CC1 | 70
42 | CCOc1ccccc1OCCN[C@H](C)Cc1ccc(OC)c(S(N)(=O)=O)c1 [TAMSULOSIN] | 86
43 | Cc1ccc(N2C(=O)c3ccc(C(=O)NC[C@H](O)CN4CCN(c5ccccc5OC(C)C)CC4)cc3C2=O)cc1 | 75
44 | COc1ccc(N2C(=O)c3ccc(C(=O)NCCCN4CCN(c5ccccc5OC(C)C)CC4)cc3C2=O)cc1 | 79
45 | Cc1ccc(N2C(=O)c3ccc(C(=O)NCCCN4CCN(c5ccccc5OC(C)C)CC4)cc3C2=O)cc1 | 66
46 | CC(C)Oc1ccccc1N1CCN(C[C@@H](O)CNC(=O)c2ccc3c(c2)C(=O)N(c2ccc(N(C)C)cc2)C3=O)CC1 | 73
47 | CC(C)Oc1ccccc1N1CCN(CCCNC(=O)c2ccc3c(c2)C(=O)N(c2cccc(F)c2)C3=O)CC1 | 78
